Assay outcomes from PubChem.
An excerpt weighted towards active compounds, which were near 2.1% of everything screened.
FN deposit inh: inhibitors of fibronectin matrix deposition, primary screen, AH1F cells, Alexa488-fibronectin fluorescence, plate reader; AH1F fibroblasts, overnight; inhibition, % at 12.6 µM; 350,000 tested, 0.086% active; AID 743247, 2014;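 active means mean inhibition across replicates of 30% or more, regardless of how many single replicates reach that level; inconclusive means mean under 30% yet at least half of replicates reach 30%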;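 further: positive control wells lacked labelled fibronectin entirely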
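Assay system: AH1F fibroblasts / Quantity: 10000 cells per well / Medium: DMEM plus 2% serum, read in PBS / Reagent: labelled fibronectin 24 nM / Dosing: single dose, pinned / Times: 1 h cell attachment, overnight exposure to compound and label / Signal: fluorescence, ex 485 nm, em 525 nm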
Shn3 3UTR inh: reduction of Shn3 3'UTR firefly luciferase signal, primary screen, Schnurri-3 inhibitor project, cell-based, Clone20 osteoblasts, set 2; Clone20 osteoblast Shn3 3'UTR firefly luciferase, 24 h; inhibition, % at 12.5 µM; 360,000 tested, 0.52% active; AID 588674, 2011;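 active means mean inhibition of at least 75% with every replicate also reaching 75%; inconclusive means mean inhibition at least 75% but some replicate below; inactive means mean inhibition below 75%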;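 further: 0% = median of neutral control wells and 100% = pilot-screen positive control compound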
PAX8 inh HTS: inhibitors of PAX8-driven TPO luciferase reporter, primary screen, RMG-I cells, single concentration | SteadyGlo, 24 h | inhibition, % at 12.6 µM | 360,000 tested, 1.2% active;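 active means mean replicate inhibition at least 60% with every replicate also reaching 60%; inconclusive means only one of the two criteria is met; inactive means mean below 60% and not all replicates reaching 60%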;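 further: luciferase light reporting Pax8 driven TPO promoter activity; plate controls were median of neutral control wells for no effect and mitoxantrone controls for full effect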
EWS-Fli inh: EWS/Fli-driven NR0B1 reporter inhibitors, primary screen, A673 cells, NR0B1 luciferase, luminescence, MLPCN library | viability-normalised | inhibition, % at 12.6 µM | 350,000 tested, 0.67% active;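 active means mean inhibition of at least 50% after viability correction, with every replicate also passing that limit; inconclusive means mean reaches 50% but only one of two replicates passes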;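 further: firefly luciferase signal divided by Alamar Blue viability fluorescence both relative to DMSO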
EBV LMP1 NFkB: EBV LMP1-driven NF-kappaB luciferase reporter inhibitors, primary screen, cell-based, luminescence, single point | LMP1-induced NF-kappaB luciferase reporter cells | inhibition, % at 12.5 µM | 350,000 tested, 0.69% active; in the data active means inhibition above about 41%; inconclusive means no clear call, values can overlap the other calls;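 further: 0% = neutral control wells and 100% = reference inhibitor control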
aSyn UTR inh: MLPCN primary screen, SNCA 5' untranslated region; alpha-synuclein 5'UTR reporter, inhibitor activity; inhibition, % (tested at 7.5 µM); 300,000 tested, 0.82% active; AID 1813, 2009; in the data active means inhibition above about 60%; inconclusive means no clear call, values can overlap the other calls;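 further: H4 neuroglioblastoma cells stably carrying SNCA 5'UTR luciferase fusion; 0% = DMSO wells and 100% = positive control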
Starred values were filed as active, the others as inactive; ? = inconclusive; . = not tested or not shown.

SMILES	FN deposit inh	Shn3 3UTR inh	PAX8 inh HTS	EWS-Fli inh	EBV LMP1 NFkB	aSyn UTR inh
CCCC#Cc1ccc([C@H]2[C@@H](CO)N(C(=O)C3CCCCC3)[C@H]2C#N)cc1	2	.	84*	2	.	.
C[C@@H]1CN([C@@H](C)CO)C(=O)Cc2cc(NC(=O)Nc3ccc(C(F)(F)F)cc3)ccc2O[C@@H]1CN(C)C(=O)Nc1cccc2ccccc12	.	.	43	68*	.	.
CN1CCN(Cc2cc(COCc3ccccc3)c3cccnc3c2O)CC1	1	74	53	.	58*	99*
Nc1ccc(C(=O)N/N=C/c2cn(Cc3ccc(F)cc3)c3ccccc23)cc1	.	-1	3	.	4	64*
C[C@H]1CN([C@@H](C)CO)C(=O)CCCn2nncc2CO[C@@H]1CN(C)C(=O)Nc1ccc(-c2cccs2)cc1	2	.	76*	-10	.	.
CCC(=O)Nc1ccc2c(c1)OC[C@@H](C)N(C(=O)CN(C)C)C[C@@H](C)[C@@H](OC)CN(C)C2=O	7	.	-15	6	.	.
Cc1ccc(NC(=O)C2CCCN(S(=O)(=O)c3cccc4nonc34)C2)cc1 (stereo unspecified)	-2	7	-4	5	6	12
C[C@@H]1CCCCO[C@H](CN(C)Cc2ccc(C(F)(F)F)cc2)[C@H](C)CN([C@H](C)CO)C(=O)c2cc(NC(=O)Nc3ccc4c(c3)OCO4)ccc2O1	.	.	67*	8	.	.
CCCNC(=O)NS(=O)(=O)c1ccc(Cl)cc1	5	-11	-9	-2	58*	-22
CCC(=O)N[C@@H]1CC[C@@H](CC(=O)NCCN2CCCCC2)O[C@@H]1CO	1	.	-2	4	.	.
C[C@H]1CCCCO[C@H](CN(C)CC2CCCCC2)[C@@H](C)CN([C@@H](C)CO)C(=O)c2cc(NS(=O)(=O)c3cccs3)ccc2O1	.	.	0	10	.	.
CC(=O)N[C@@H]1CC[C@H](CCNC(=O)C2CCCC2)O[C@H]1CO	.	.	-8	2	.	.
CC(=O)Nc1ccc(OCc2cccc3ccccc23)cc1	-3	10	22	2	9	92*
O=C(CNC(=O)c1ccco1)N=Nc1c(O)n(CCc2ccccc2)c2ccccc12	-5	12	26	56*	7	48
C[C@@H]1CC=CC[C@H](c2ccccc2)NC(=O)[C@H](C)N(C)C(=O)c2ccccc2O1 (mixture of isomers)	-1	.	.	.	.	.
COc1ccc(C(CNC(=O)C(CCSC)NC(=O)c2ccccc2Cl)N2CCCCC2)cc1 (stereo unspecified)	-2	6	-11	-8	71*	.
COc1ccc([Si](C)(C)[C@@H]2[C@@H](CCO)O[C@]3(C(=O)N(Cc4ccccc4)c4ccc(N5CCCCC5=O)cc43)[C@H]2C)cc1	.	.	35	11	.	.
CNS(=O)(=O)c1cccc(C(=O)OCC(=O)NCCCc2ccccc2)c1	5	0	-14	-2	-2	13
C[C@H](CO)N1C[C@H](C)[C@H](CN(C)Cc2ccc(-c3ccccc3)cc2)Oc2c(NS(=O)(=O)c3ccc(F)cc3)cccc2C1=O	11	.	65*	23	.	.
C[C@H](CO)N1C[C@H](C)[C@@H](CN(C)C(=O)C2CCC2)Oc2cc(C#C[C@@H](C)O)ccc2S1(=O)=O	.	.	.	-6	.	.
O=C(NCc1ccccc1)[C@]1(Cc2ccccc2)N=C(c2ccc(OCCCO)cc2)O[C@@H]1c1ccccc1	.	.	94*	30	.	.
Cn1c2ccccc2c2cc(/C=N/NC(=O)c3ccc(N)cc3)ccc21	0	15	.	-7	7	-23
CCOC(=O)C1=C(C)NC(C)=C(C(=O)OCC)C1C(=O)OCC(=O)NCc1ccco1	-5	96*	.	-11	-1	.
O=C(C[C@@H]1C=C[C@@H](NC(=O)c2ccc3c(c2)OCO3)[C@H](CO)O1)NCc1ccc(Oc2ccccc2)cc1	.	.	25	12	.	.
COc1ccc(CNC(=O)C(c2ccc(C)cc2)N(Cc2cccs2)C(=O)c2ccc3c(c2)OCCO3)cc1 (stereo unspecified)	-8	89*	.	.	24	3
SMILES	FN deposit inh	Shn3 3UTR inh	PAX8 inh HTS	EWS-Fli inh	EBV LMP1 NFkB	aSyn UTR inh
C[C@@H]1CCCCO[C@@H](CN(C)Cc2ccccc2)[C@H](C)CN([C@@H](C)CO)C(=O)c2cc(NC(=O)Nc3cccc4ccccc34)ccc2O1	7	.	53	26	.	.
O=C(Cc1csc(Nc2nc(=S)[nH]c3ccccc23)n1)NCCCN1CCN(c2ccccc2F)CC1	.	-2	65*	44	-31	92*
CCOC(=O)c1ccc2nc(Nc3nc4ccc(F)cc4s3)sc2c1	5	35	49	80*	24	13
COCOCCn1cc(CN2CCS(=O)(=O)N(Cc3ccc(-c4ccc(Cl)c(Cl)c4)cc3)C(C(C)C)C2=O)nn1 (stereo unspecified)	-1	91*	34	11	-2	.
c1ccc(C2=NNC(=NC3CC3)SC2)cc1	.	-2	.	.	48*	?
C[C@H]1CCCCO[C@H](CN(C)C(=O)C2CCCCC2)[C@@H](C)CN([C@@H](C)CO)C(=O)c2cc(NS(=O)(=O)c3ccc(Cl)cc3)ccc2O1	-15	.	86*	54*	.	.
C[C@H]1CN([C@@H](C)CO)C(=O)c2cc(C#CC3CC3)cnc2O[C@@H]1CN(C)C(=O)C1CCCCC1	.	.	.	-8	.	.
CC=Cc1ccc2n(c1=O)C[C@H]1[C@H](CO)[C@@H](C(=O)NCc3ccccn3)[C@@H]2N1CCC (mixture of isomers)	.	.	-10	-1	.	.
COc1ccccc1N(C(C)=O)C1=C(Cl)C(=O)c2ccccc2C1=O	42*	77	117*	56*	?	.
CC(=O)Nc1cccc2c1O[C@H](CN(C)C(=O)NC(C)C)[C@H](C)CN(C)C2=O	-10	.	.	.	.	.
O=C(CCCN1C(=O)/C(=C/c2ccccc2Cl)SC1=S)NNC(=O)c1ccccc1Cl	7	11	12	66*	44*	100*
N#CC(c1cccc(Cl)c1)c1ccc2c(C(F)(F)F)cc(C(F)(F)F)nc2n1 (stereo unspecified)	.	88*	.	.	35	97*
COc1ccc(S(=O)(=O)N(C)C[C@H]2Oc3ccc(NC(=O)Nc4cccc5ccccc45)cc3CC(=O)N([C@H](C)CO)C[C@H]2C)cc1	20	.	.	5	.	.
C[C@H]1CN([C@@H](C)CO)S(=O)(=O)c2ccc(C3=CCCCC3)cc2O[C@@H]1CN(C)Cc1ccccn1	-4	.	58	65*	.	.
O=C(C1CC1)N1CC(=O)N2[C@H](CO)[C@@H](c3ccc(Br)cc3)[C@H]2C1	14	.	-16	0	.	.
C[C@@H]1CN([C@H](C)CO)C(=O)Cc2cc(NC(=O)CCN3CCOCC3)ccc2O[C@@H]1CN(C)C(=O)Nc1cccc2ccccc12	-1	.	.	8	.	.
